The target of assay [1] is T1, Tyrosine-protein kinase Mer (Homo sapiens) (UniProt Q12866).
T1 sequence (whole entry): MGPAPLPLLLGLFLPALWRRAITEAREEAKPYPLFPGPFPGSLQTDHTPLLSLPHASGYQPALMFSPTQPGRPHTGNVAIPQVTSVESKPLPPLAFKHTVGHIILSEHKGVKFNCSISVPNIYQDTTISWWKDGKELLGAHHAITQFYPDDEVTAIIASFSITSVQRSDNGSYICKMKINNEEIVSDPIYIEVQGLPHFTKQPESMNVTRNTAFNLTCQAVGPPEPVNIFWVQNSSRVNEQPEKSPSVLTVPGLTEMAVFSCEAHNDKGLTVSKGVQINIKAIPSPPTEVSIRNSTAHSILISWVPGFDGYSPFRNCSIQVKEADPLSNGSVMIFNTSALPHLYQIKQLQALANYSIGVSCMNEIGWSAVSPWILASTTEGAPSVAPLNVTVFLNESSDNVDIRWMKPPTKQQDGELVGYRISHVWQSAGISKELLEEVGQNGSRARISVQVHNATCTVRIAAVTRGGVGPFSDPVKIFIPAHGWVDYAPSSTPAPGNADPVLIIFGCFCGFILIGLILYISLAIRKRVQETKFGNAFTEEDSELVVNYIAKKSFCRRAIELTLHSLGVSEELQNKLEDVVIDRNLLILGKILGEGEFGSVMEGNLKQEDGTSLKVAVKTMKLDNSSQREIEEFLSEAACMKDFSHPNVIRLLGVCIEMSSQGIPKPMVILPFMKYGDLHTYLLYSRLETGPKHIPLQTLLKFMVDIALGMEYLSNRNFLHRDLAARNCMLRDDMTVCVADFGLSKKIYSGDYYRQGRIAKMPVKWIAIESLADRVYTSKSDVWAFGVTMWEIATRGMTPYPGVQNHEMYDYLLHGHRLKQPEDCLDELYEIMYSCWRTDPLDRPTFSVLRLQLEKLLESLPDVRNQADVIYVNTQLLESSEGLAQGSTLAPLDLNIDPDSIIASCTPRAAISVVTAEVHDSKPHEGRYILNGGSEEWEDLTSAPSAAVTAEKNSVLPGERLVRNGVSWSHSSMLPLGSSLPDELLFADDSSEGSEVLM
As to the kind of experiment: Inhibition of MERTK at 1 uM. Put shortly:
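Kinase-panel screen using KINOMEscan technology, with 250–400 kinases per panel. Each compound was tested at a single concentration, and inhibition of each kinase was recorded. Selectivity was summarised as S(90), the fraction of kinases inhibited by more than 90%.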

Assay [2] concerns the target Myosin light chain kinase 2, skeletal/cardiac muscle (Homo sapiens) (UniProt Q9H1R3). The assay is described as follows: Inhibition of MYLK2 at 1 uM.
Assay [3] has as its target T2, Serine/threonine-protein kinase D2 (Homo sapiens) (UniProt Q9BZL6).
T2 sequence (whole entry): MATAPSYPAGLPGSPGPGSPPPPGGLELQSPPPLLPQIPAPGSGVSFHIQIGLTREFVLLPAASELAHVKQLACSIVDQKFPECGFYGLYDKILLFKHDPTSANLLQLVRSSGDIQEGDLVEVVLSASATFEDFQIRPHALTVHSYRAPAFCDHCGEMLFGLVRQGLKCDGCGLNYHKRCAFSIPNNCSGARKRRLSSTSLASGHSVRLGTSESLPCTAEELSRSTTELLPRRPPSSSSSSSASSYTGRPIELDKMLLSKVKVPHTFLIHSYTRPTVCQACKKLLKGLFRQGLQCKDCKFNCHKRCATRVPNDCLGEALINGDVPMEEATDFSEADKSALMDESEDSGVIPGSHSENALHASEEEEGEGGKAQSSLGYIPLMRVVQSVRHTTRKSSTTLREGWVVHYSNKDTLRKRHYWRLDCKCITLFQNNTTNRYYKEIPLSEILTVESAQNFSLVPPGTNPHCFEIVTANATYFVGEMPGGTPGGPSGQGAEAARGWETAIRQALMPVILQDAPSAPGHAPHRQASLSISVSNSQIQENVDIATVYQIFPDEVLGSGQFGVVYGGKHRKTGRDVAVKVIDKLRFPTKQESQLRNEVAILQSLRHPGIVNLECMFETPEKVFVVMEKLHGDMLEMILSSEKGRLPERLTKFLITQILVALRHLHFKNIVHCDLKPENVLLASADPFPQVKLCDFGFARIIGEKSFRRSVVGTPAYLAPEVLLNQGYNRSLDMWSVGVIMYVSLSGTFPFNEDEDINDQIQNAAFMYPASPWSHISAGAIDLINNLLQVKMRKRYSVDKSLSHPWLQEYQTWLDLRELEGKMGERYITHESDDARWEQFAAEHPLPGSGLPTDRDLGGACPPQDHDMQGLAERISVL
As to the kind of experiment: Inhibition of PRKD2 at 1 uM.

Assay [4] addresses Activated CDC42 kinase 1 (Homo sapiens) (UniProt Q07912). As to the kind of experiment: Inhibition of TNK2 at 1 uM. In short, it runs like this:
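Single-concentration screen on the Ambit KINOMEscan platform, run against a panel of 250–400 kinases. Per-kinase inhibition was also summarized as S(90), the fraction of kinases inhibited by more than 90%.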

The target of assay [5] is Serine/threonine-protein kinase B-raf (Homo sapiens) (UniProt P15056). As to the kind of experiment: Inhibition of BRAF at 1 uM. Put shortly: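 Ambit KINOMEscan screen at a single concentration across a 250–400 kinase panel, recorded as percent inhibition. Selectivity was expressed as S(90), the fraction of kinases inhibited >90%.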
Sequence of Serine/threonine-protein kinase B-raf (Homo sapiens) (P15056 whole entry): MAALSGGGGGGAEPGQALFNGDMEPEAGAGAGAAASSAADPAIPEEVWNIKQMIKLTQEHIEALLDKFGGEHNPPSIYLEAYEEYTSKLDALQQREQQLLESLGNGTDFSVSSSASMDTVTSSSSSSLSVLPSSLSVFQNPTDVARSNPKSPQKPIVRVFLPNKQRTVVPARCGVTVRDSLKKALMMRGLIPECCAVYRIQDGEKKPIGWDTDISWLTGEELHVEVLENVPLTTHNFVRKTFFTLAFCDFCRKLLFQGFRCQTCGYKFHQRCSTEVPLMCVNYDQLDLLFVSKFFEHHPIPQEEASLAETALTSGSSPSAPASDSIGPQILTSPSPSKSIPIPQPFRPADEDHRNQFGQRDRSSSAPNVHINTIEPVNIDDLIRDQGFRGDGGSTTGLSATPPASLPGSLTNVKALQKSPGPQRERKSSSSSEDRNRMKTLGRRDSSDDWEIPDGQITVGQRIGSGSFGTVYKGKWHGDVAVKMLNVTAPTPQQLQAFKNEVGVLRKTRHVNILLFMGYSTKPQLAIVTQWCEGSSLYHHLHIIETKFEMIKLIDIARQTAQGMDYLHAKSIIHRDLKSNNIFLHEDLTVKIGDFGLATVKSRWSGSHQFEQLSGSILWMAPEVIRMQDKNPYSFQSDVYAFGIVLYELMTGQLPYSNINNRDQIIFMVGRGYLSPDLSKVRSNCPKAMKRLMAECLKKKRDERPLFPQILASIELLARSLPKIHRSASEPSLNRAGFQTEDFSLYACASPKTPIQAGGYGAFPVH

Sequence of Myosin light chain kinase 2, skeletal/cardiac muscle (Homo sapiens) (Q9H1R3 whole entry): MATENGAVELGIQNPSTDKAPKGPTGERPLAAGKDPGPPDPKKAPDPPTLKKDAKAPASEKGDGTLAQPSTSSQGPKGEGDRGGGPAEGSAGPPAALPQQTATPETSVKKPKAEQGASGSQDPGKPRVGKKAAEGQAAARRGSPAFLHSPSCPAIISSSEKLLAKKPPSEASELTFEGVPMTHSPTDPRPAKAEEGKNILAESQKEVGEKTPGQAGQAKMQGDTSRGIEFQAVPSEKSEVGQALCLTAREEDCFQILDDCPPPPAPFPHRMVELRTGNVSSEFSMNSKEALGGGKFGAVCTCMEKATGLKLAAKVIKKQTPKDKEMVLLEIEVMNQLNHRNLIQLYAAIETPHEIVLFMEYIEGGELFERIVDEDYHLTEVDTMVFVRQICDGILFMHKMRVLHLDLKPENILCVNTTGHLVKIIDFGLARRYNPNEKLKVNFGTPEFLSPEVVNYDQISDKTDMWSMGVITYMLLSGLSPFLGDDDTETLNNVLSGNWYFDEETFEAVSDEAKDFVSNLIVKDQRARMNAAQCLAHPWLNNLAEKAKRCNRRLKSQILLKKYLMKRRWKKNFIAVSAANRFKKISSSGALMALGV
Sequence of Activated CDC42 kinase 1 (Homo sapiens) (Q07912 whole entry, looked up): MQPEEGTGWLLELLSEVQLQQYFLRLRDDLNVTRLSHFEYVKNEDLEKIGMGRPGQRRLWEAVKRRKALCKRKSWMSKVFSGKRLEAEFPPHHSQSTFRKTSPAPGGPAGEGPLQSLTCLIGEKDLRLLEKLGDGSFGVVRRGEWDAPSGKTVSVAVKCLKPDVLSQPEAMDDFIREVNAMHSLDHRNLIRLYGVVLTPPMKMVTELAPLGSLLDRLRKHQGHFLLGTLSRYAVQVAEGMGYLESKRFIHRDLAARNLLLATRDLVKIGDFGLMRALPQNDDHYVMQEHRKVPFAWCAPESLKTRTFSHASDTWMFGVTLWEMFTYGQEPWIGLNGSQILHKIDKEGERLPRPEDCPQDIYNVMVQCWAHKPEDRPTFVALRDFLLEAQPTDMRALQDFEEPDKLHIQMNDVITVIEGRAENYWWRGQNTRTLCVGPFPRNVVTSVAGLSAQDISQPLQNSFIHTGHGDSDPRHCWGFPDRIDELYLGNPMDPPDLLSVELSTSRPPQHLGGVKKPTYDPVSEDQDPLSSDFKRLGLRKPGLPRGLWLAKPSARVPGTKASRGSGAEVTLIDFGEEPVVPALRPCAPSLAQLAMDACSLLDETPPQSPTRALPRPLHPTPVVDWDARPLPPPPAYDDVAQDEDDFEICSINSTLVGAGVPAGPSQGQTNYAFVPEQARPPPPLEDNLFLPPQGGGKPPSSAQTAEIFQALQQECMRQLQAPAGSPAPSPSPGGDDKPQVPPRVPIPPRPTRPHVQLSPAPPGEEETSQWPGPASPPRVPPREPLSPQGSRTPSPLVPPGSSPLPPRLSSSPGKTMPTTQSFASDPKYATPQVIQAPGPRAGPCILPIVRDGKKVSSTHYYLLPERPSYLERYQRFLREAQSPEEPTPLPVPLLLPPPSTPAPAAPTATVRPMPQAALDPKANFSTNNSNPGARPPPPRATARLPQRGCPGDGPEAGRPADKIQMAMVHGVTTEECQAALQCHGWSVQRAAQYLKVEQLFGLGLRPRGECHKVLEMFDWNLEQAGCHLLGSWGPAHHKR

The inhibition is the share of the control response that was lost under treatment. Lower therefore signals little suppression. Consider `O=C(c1ccc(-c2cnc3c(c2)N(Cc2cc(Cl)ccc2C(F)(F)F)CCN3)cc1)N1CCCCC1`, for which the inhibition in assay [1] is under 50%; in assay [2], under 50%; in assay [3], under 50%; in assay [4], 93.2%; in assay [5], under 50%.
As to `CN1CCN(c2ccc(-c3cnc4c(c3)N(Cc3c(F)ccc(F)c3Cl)CCN4)cn2)CC1`, the inhibition in assay [1] is under 50%; in assay [2], under 50%; in assay [3] it was under 50%; in assay [4] it was 85%; in assay [5], under 50%.
As for `COC1CCN(C(=O)c2ccc(-c3cnc4c(c3)N(Cc3cc(Cl)ccc3C(F)(F)F)CCN4)cc2)CC1`, the inhibition in assay [1] was under 50%; in assay [2], under 50%; in assay [3], under 50%; in assay [4], 97.2%; in assay [5], under 50%.
With `O=C(O)c1ccc(-c2cnc3c(c2)N(Cc2cc(Cl)ccc2C(F)(F)F)CCN3)cc1`, the inhibition in assay [1] was under 50%; in assay [2] it was under 50%; in assay [3] it was under 50%; in assay [4], 97.4%; in assay [5], under 50%.
Consider `FC(F)(F)c1ccc(Cl)cc1CN1CCNc2ncc(-c3ccnc(N4CCNCC4)c3)cc21`, for which the inhibition was under 50% in assay [1]; under 50% in assay [2]; under 50% in assay [3]; 99% in assay [4]; under 50% in assay [5].
Consider `CN1CCN(c2ccc(-c3cnc4c(c3)N(Cc3cc(Cl)ccc3Cl)CCN4)cn2)CC1`, for which the inhibition in assay [1] was under 50%; in assay [2] it was under 50%; in assay [3], under 50%; in assay [4], 88%; in assay [5], under 50%.
With `O=C(c1ccc(-c2cnc3c(c2)N(Cc2cc(Cl)ccc2C(F)(F)F)CCN3)cc1)N1CCC(N2CCCC2)CC1`, the inhibition in assay [1] is under 50%; in assay [2] it was under 50%; in assay [3], under 50%; in assay [4] it was 99.8%; in assay [5] it was under 50%.
In the case of `CN1CCN(c2ccc(-c3cnc4c(c3)N(Cc3cc(Cl)ccc3C(F)(F)F)CCN4)cn2)CC1`, the inhibition in assay [1] is under 50%; in assay [2], under 50%; in assay [3], under 50%; in assay [4] it was 98%; in assay [5] it was under 50%.
Take `CC(=O)N1CCN(c2cc(-c3cnc4c(c3)N(Cc3cc(Cl)ccc3C(F)(F)F)CCN4)ccn2)CC1`: the inhibition is under 50% in assay [1]; under 50% in assay [2]; under 50% in assay [3]; 99% in assay [4]; under 50% in assay [5].
Turning to `CN1CCN(c2ccc(-c3cnc4c(c3)N(Cc3cc(F)ccc3F)CCN4)cn2)CC1`, the inhibition is under 50% in assay [1]; under 50% in assay [2]; under 50% in assay [3]; 79% in assay [4]; under 50% in assay [5].

Source of the values: ChEMBL document CHEMBL1165965, “Synthesis and structure-activity relationships of 1,2,3,4-tetrahydropyrido[2,3-b]pyrazines as potent and selective inhibitors of the anaplastic lymphoma kinase” (Bioorg Med Chem, 2010).
